Test results from ChEMBL document CHEMBL4616587, “Kolavenic acid analog restores growth in HSET-overproducing fission yeast cells and multipolar mitosis in MDA-MB-231 human cells” (Bioorg Med Chem, 2020).
Values belong to the molecule of their own block, whether it stands above or below them. Calls of active or inactive are those of the source. No cut-off for these calls is given here.

Legend:
[1] = system: Schizosaccharomyces pombe; assay: Inhibition of tubulin in Schizosaccharomyces pombe TY27 overexpressing GFP-HSET assessed as growth restoring activity incubated for 3 days by agar plate-based method
Method in brief: (§1)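 Fission yeast TY27: drug-sensitive YA8 background (h+ bfr1::ura4+ pmd1::hisG leu1 ura4) carrying the pREP41-GFP-HSET plasmid, with the pREP41-GFP vector strain TY26 alongside. Simple plate assay on rich YE5S agar plates, read as restoration of growth of the HSET-overproducing cells. Screened set included SCADS Inhibitor Kits and inhibitors aimed at tubulin or Eg5.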

[2] = system: Schizosaccharomyces pombe; assay: Inhibition of HSET in Schizosaccharomyces pombe TY27 overexpressing GFP-HSET assessed as inhibition of HSET overproduction-induced lethal growth defects by measuring growth restoring activity incubated for 3 days by agar plate-based method; method in brief: as §1
[3] = system: Schizosaccharomyces pombe; assay: Inhibition of HSET in Schizosaccharomyces pombe TY27 overexpressing GFP-HSET assessed as inhibition of HSET overproduction-induced lethality by measuring cell viability at 2.8 uM incubated for 2 to 3 days relative to control
[4] = target: T1, Kinesin-like protein KIFC1 (Homo sapiens) (UniProt Q9BW19); assay: (§2) Inhibition of HSET in human MDA-MB-231 cells overexpressing HSET and possessing supernumerary centrosomes assessed as inhibition of centrosome clustering by measuring increase in multipolar spindle formation at 250 uM incubated for 24 hrs by Hoechst 33342 staining based fluorescence microscopic method; type: cell-based
T1 sequence (whole entry): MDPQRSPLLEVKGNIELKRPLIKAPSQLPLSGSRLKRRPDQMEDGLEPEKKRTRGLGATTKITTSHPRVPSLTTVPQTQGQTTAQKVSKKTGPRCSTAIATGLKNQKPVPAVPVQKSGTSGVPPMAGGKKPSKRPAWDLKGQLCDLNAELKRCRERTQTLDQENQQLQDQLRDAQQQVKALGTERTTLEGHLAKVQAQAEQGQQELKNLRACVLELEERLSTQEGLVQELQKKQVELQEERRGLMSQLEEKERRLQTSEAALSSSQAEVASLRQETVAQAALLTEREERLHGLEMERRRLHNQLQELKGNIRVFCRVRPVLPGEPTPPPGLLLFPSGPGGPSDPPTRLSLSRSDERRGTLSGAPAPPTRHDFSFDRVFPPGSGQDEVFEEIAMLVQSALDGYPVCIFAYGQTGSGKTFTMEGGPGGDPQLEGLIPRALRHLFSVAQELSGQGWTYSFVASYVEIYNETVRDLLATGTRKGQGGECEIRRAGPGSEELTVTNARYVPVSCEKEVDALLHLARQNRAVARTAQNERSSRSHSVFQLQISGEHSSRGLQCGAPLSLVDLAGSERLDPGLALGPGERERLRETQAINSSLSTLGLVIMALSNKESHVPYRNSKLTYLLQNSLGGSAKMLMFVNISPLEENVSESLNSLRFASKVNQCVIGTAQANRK

[5] = system: Schizosaccharomyces pombe; assay: (§3) Inhibition of HSET in Schizosaccharomyces pombe TY27 overexpressing GFP-HSET assessed as reversion of HSET-induced lethal abnormal monopolar spindle formation to bipolar formation by measuring cells containing monopolar spindles at 0.1 ug/ml incubated for 2 days by wide field inverted epifluorescence microscopic method (reference value: 76%); design: scale not given: the % may be the effect or the level left
[6] = system: Schizosaccharomyces pombe; assay: Inhibition of HSET in Schizosaccharomyces pombe TY27 overexpressing GFP-HSET assessed as inhibition of HSET overproduction-induced lethal growth defects by measuring growth restoring activity at 6.25 to 50 ug/spot incubated for 3 days by agar plate-based method; method in brief: as §1
[7] = system: Schizosaccharomyces pombe; assay: Inhibition of HSET in Schizosaccharomyces pombe TY27 overexpressing GFP-HSET assessed as inhibition of HSET overproduction-induced lethality by measuring increase in cell viability at 2.8 uM incubated for 2 to 3 days relative to control
[8] = system: WI-38; assay: Antiproliferative activity against human WI38 cells assessed as inhibition of cell viability incubated for 48 hrs by MTT assay; type: functional, cell-based; details: WI-38, 48 h
[9] = system: Schizosaccharomyces pombe; assay: Inhibition of HSET in Schizosaccharomyces pombe TY27 overexpressing GFP-HSET assessed as inhibition of HSET overproduction-induced lethality by measuring cell growth at 2.8 uM incubated for 2 to 3 days (reference value: 6%); design: scale not given: the % may be the effect or the level left
[10] = system: Schizosaccharomyces pombe; assay: as §3, with “1” for “0.1”; design: scale not given: the % may be the effect or the level left
[11] = system: MDA-MB-231; assay: Antiproliferative activity against human MDA-MB-231 cells assessed as inhibition of cell viability incubated for 48 hrs by MTT assay; type: functional, cell-based; details: MDA-MB-231, 48 h
[12] = system: Schizosaccharomyces pombe; assay: Inhibition of Eg5 in Schizosaccharomyces pombe TY27 overexpressing GFP-HSET assessed as growth restoring activity incubated for 3 days by agar plate-based method; method in brief: as §1
[13] = system: Schizosaccharomyces pombe; assay: Inhibition of HSET in Schizosaccharomyces pombe TY27 overexpressing GFP-HSET assessed as inhibition of HSET overproduction-induced lethality by measuring cell growth at 3.3 uM incubated for 2 to 3 days (reference value: 5%); design: scale not given: the % may be the effect or the level left
[14] = system: Schizosaccharomyces pombe; assay: Inhibition of HSET in Schizosaccharomyces pombe TY27 overexpressing GFP-HSET assessed as inhibition of HSET overproduction-induced lethality by measuring cell viability at 3.3 uM incubated for 2 to 3 days relative to control
[15] = system: Schizosaccharomyces pombe; assay: Inhibition of HSET in Schizosaccharomyces pombe TY27 overexpressing GFP-HSET assessed as inhibition of HSET overproduction-induced lethality by measuring increase in cell viability at 3.3 uM incubated for 2 to 3 days relative to control
[16] = target: T1, Kinesin-like protein KIFC1 (Homo sapiens); assay: as §2, with “bipolar” for “increase in multipolar”, “20” for “250”, “method relative to control” for “method”; type: cell-based; design: scale not given: the % may be the effect or the level left
[17] = system: Schizosaccharomyces pombe; assay: Inhibition of HSET in Schizosaccharomyces pombe TY27 overexpressing GFP-HSET assessed as inhibition of HSET overproduction-induced lethality by measuring cell growth at 0.25 uM incubated for 2 to 3 days (reference value: 8%); design: scale not given: the % may be the effect or the level left
[18] = target: T1, Kinesin-like protein KIFC1 (Homo sapiens); assay: as §2, with “bipolar” for “increase in multipolar”, “40” for “250”, “method relative to control” for “method”; type: cell-based; design: scale not given: the % may be the effect or the level left
[19] = system: Schizosaccharomyces pombe; assay: Inhibition of HSET in Schizosaccharomyces pombe TY27 overexpressing GFP-HSET assessed as inhibition of HSET overproduction-induced lethal growth defects by measuring growth restoring activity at 25 ng/spot incubated for 3 days by agar plate-based method; method in brief: as §1
[20] = target: T1, Kinesin-like protein KIFC1 (Homo sapiens); assay: as §2, with “40” for “250”, “method relative to control” for “method”; type: cell-based; design: scale not given: the % may be the effect or the level left
[21] = target: T1, Kinesin-like protein KIFC1 (Homo sapiens); assay: Inhibition of HSET in human MDA-MB-231 cells overexpressing HSET and possessing supernumerary centrosomes assessed as inhibition of centrosome clustering by measuring increase in multipolar spindle formation incubated for 24 hrs by Hoechst 33342 staining based fluorescence microscopic method; type: cell-based
[22] = system: Schizosaccharomyces pombe; assay: Inhibition of HSET in Schizosaccharomyces pombe TY27 overexpressing GFP-HSET assessed as inhibition of HSET overproduction-induced lethality by measuring cell viability at 0.25 uM incubated for 2 to 3 days relative to control
[23] = system: Schizosaccharomyces pombe; assay: as §3, with “0.01” for “0.1”; design: scale not given: the % may be the effect or the level left
[24] = target: T1, Kinesin-like protein KIFC1 (Homo sapiens); assay: as §2, with “20” for “250”, “method relative to control” for “method”; type: cell-based; design: scale not given: the % may be the effect or the level left
[25] = system: Schizosaccharomyces pombe; assay: Inhibition of HSET in Schizosaccharomyces pombe TY27 overexpressing GFP-HSET assessed as inhibition of HSET overproduction-induced lethality by measuring increase in cell viability at 0.25 uM incubated for 2 to 3 days relative to control

inhibition [1]: inactive
SMILES: CC(=O)O[C@H]1C(=O)[C@@]2(C)[C@H]([C@H](OC(=O)c3ccccc3)[C@]3(O)C[C@H](OC(=O)[C@H](O)[C@@H](NC(=O)c4ccccc4)c4ccccc4)C(C)=C1C3(C)C)[C@]1(OC(C)=O)CO[C@@H]1C[C@@H]2O

inhibition [1]: inactive
SMILES: CC[C@]1(O)C[C@H]2CN(CCc3c([nH]c4ccccc34)[C@@](C(=O)OC)(c3cc4c(cc3OC)N(C)[C@H]3[C@@](O)(C(=O)OC)[C@H](OC(C)=O)[C@]5(CC)C=CCN6CC[C@]43[C@@H]65)C2)C1

SMILES: CCCc1cc(C(=O)N[C@H](Cc2ccc(-c3cccc(OC(F)(F)F)c3)nc2)C(=O)N[C@@H]2CCNC2)sc1C
growth restoration (qualitative) [2]: Dose-dependent effect

inhibition [4]: inactive | IC50 [11]: 261 µM
SMILES: CC(=O)O[C@@H]1C[C@@]2(C)C(C)=CCC[C@@H]2[C@@](C)(CC/C(C)=C/C(=O)O)[C@@H]1C
Activity [3]: 81% | growth restoration (qualitative) [2]: Dose-dependent effect | Activity [5]: 49% | inhibition [6]: inactive | fold change (FC) [7]: > 2 | IC50 [8]: 265 µM | Activity [9]: 8% | Activity [10]: 11%

inhibition [12]: inactive
SMILES: CCOC(=O)C1=C(C)NC(=S)NC1c1cccc(O)c1 (centres undefined)

inhibition [4]: inactive | IC50 [11]: 272 µM
SMILES: CC1=CCC[C@@H]2[C@@](C)(CC/C(C)=C/C(=O)O)[C@H](C)CC[C@@]12C [KOLAVENIC ACID]
growth restoration (qualitative) [2]: Dose-dependent effect | Activity [5]: 50% | Activity [13]: 8% | Activity [14]: 59% | fold change (FC) [15]: > 2 | IC50 [8]: 265 µM | Activity [10]: 7%

IC50 [11]: 4.4 µM
SMILES: COc1cccc2c1C(=O)c1c(O)c3c(c(O)c1C2=O)C[C@@](O)(C(=O)CO)C[C@@H]3O[C@H]1C[C@H](N)[C@H](O)[C@H](C)O1 [DOXORUBICIN]

Activity [16]: 49% | Activity [18]: 23% | Activity [20]: 77% | inhibition [21]: Dose-dependent effect | IC50 [11]: 81.9 µM | Activity [24]: 44%
SMILES: C/C=C(\C)C(=O)O[C@@H]1C[C@@H](C)[C@@](C)(CC/C(C)=C/C(=O)O)[C@@H]2CCC=C(C)[C@]12C
growth restoration (qualitative) [2]: Dose-dependent effect | Activity [5]: 12% | Activity [17]: 13% | inhibition [19]: inactive | IC50 [8]: 100 µM | Activity [22]: 89% | Activity [23]: 53% | fold change (FC) [25]: > 2

inhibition [1]: inactive
SMILES: COC(=O)Nc1nc2cc(C(=O)c3cccs3)ccc2[nH]1
